Screens as filed in PubChem BioAssay.
The full list was thinned out, with hits kept by preference.
XBP1 UPR activ – activators of adaptive arm of unfolded protein response (XBP1). CHO-XBP1 luciferase reporter, IRE1-XBP1 UPR activation, luminescence; percent of tunicamycin response, DMSO as zero. activation, % at 20 µM. hit rate 0.33% among 330,000;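 active = versus positive control, 20 µM dose yields 30% or more activation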
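Material: CHO-XBP1 cells stably carrying IRE1-XBP1-driven luciferase reporter / Amount: 1000 cells per well / Compound: 20 µM, 1% DMSO / Times: 6 h treatment, 37 °C / Detection: luciferase luminescence / Measure: % activation of reporter signal versus tunicamycin and DMSO controls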
CHOP UPR activ – apoptotic UPR (CHOP) activation; CHO-CHOP luciferase reporter, luminescence; percent of tunicamycin response over DMSO baseline; activation, % at 10 µM; hit rate 0.34% among 330,000; AID 449763;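 active = at 10 µM dose, activation of 40% or more, normalized to positive control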
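Test system: CHO-CHOP cells, stable luciferase reporter of PERK-eIF2a-CHOP signalling | Quantity: 500 CHO-CHOP cells per well | Buffer or medium: F12 plus 10% serum | Compound dosing: 10 µM single point, 0.5% DMSO | Schedule: 6 h compound treatment, 37 °C | Signal: Luciferase luminescence | Control set: Tunicamycin high control, DMSO low control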
UCH37 DUB inh – inhibitors of human deubiquitinating enzyme UCH37; Q9Y5K5; purified proteasome/UCH37, Ub-AMC cleavage fluorescence; inhibition, % (concentration not given with the values); hit rate 0.33% among 330,000; AID 588478;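 active = mean inhibition over replicate wells above about 20%, limit read from the data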
Target sequence (Q9Y5K5 whole entry, looked up): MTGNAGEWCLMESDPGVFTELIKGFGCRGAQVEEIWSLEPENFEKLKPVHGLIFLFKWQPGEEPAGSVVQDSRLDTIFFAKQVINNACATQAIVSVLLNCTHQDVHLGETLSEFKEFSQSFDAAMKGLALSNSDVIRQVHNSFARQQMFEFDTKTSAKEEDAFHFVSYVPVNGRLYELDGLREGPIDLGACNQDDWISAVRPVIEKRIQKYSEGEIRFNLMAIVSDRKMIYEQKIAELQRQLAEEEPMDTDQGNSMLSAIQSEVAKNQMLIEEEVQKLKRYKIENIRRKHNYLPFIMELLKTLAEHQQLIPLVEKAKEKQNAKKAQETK
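system = Proteasome-associated human UCH37 deubiquitinase | amount = 0.15 nM proteasome as dispensed | medium = pH 7.4 Tris-HCl (50 mM) with ovalbumin, ATP-MgCl2, DTT | incubation = 30 min preincubation with enzyme, 25 min cleavage at room temperature | detection = AMC fluorescence 355/460 nm | read-out basis = percent inhibition | controls = no-proteasome and no-compound wells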
CTSL1 counter – cathepsin L1 inhibition, PFM18AAP counter-screen. recombinant F. hepatica cathepsin L1, Z-Leu-Arg-MCA fluorescence. inhibition, % at 5.96 µM. hit rate 0.49% among 300,000;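 active = inhibition above the mean of all tested compounds plus 3 SD, set per screening campaign, cut at about 17% in these data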
CHOP inh – blocks CHOP induction under ER stress. CHO-K1 CHOP-promoter luciferase, tunicamycin-induced, 15-18 h. hit rate 3.8% among 220,000. inhibition, % at 10 µM. AID 2732;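 active = compounds that reduced the stress-induced luciferase reporter signal by more than about 70% of percent inhibition, limit read from the data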
Large screens that a line does not name were inactive.

NC(=O)CC(NC(=O)Cc1ccc(Br)cc1)c1ccc(NC2CCCC2)c([N+](=O)[O-])c1 (stereo not drawn)	CHOP inh 83.8
CCC1CSC(Nc2ccc(C(=O)/C=C/c3ccc(Br)cc3)cc2)=N1 (stereo not drawn)	CHOP inh 89.4
O=C(CNCC1CCCCC1)Nc1ccccc1N1CCCCC1	CHOP inh 79
COc1ccc(-c2cc(C(=O)Nc3c(C)nn(Cc4ccccc4)c3C)no2)cc1	CHOP inh 75.7
O=C(O)Cn1cc(C=c2sc3nc4ccccc4n3c2=O)c2ccccc21	none (no result: XBP1 UPR activ, CHOP UPR activ, CTSL1 counter, CHOP inh)
COc1cc2c(-c3ccccc3)c(C)oc2cc1C=NNC(N)=S	none (no result: XBP1 UPR activ, CHOP UPR activ, CTSL1 counter, CHOP inh)
CC1/C(=N/O)CC(c2ccccc2)NC1c1ccccc1 (stereo not drawn)	none (no result: UCH37 DUB inh)
CC1C(c2ccccc2)N(C)C(c2ccccc2)CC1(O)c1ccccc1 (stereo not drawn)	CHOP inh 85.1
NC(=O)CC(NC(=O)Cc1cccc2ccccc12)c1ccc(NC2CCCCCC2)c([N+](=O)[O-])c1 (stereo not drawn)	CHOP inh 95.5
O=C(NN=Cc1sc(=O)n(-c2ccccc2)c1Cl)c1ccncc1	none (no result: XBP1 UPR activ, CHOP UPR activ, CTSL1 counter, CHOP inh)
CSc1ccc(S(=O)(=O)NC2CCCCCC2)cc1	CHOP inh 78.0
Cc1onc(-c2ccccc2)c1C(=O)Nc1nc2c(s1)CCCC2	none
Cn1c(SCc2cccc(F)c2)nnc1-c1cnccn1	CTSL1 counter 54
CCOC(=O)C1=C(Cc2ccc(OC)cc2)C(=O)c2ccccc2C1=O	CHOP inh 95 (no result: XBP1 UPR activ, CHOP UPR activ, CTSL1 counter)
O=c1cnnc(NN=Cc2ccc3c(c2)OCO3)[nH]1	none (no result: XBP1 UPR activ, CHOP UPR activ, CTSL1 counter, CHOP inh)
CC(=O)NC(=NOCc1ccc(Br)cc1)c1nonc1NC(C)=O	none (no result: XBP1 UPR activ, CHOP UPR activ, CTSL1 counter, CHOP inh)
CC(C)c1ccccc1NC(=O)CNCCc1ccc(C(F)(F)F)cc1	CHOP inh 75.8
Cc1ccc(S(=O)(=O)NC2CCCCC2)cc1	none (no result: CTSL1 counter, CHOP inh)
N#Cc1nc(COc2ccc(Br)cc2)oc1N1CCN(Cc2ccccc2)CC1	CHOP inh 73.5 (no result: XBP1 UPR activ, CHOP UPR activ, CTSL1 counter)
COc1ccc(C2NC(C(=O)O)Cc3c2[nH]c2ccccc32)cc1OC (stereo not drawn)	none
NC(=O)CC(NC(=O)Cc1cccc2ccccc12)c1ccc(NC2CCN(Cc3ccccc3)CC2)c([N+](=O)[O-])c1 (stereo not drawn)	none (no result: CHOP inh)
O=C(NN=Cc1cc(Br)c(Br)o1)c1cncc(Br)c1	none (no result: XBP1 UPR activ, CHOP UPR activ, CTSL1 counter, CHOP inh)
Cc1onc(-c2c(Cl)cccc2Cl)c1CON=C(C#N)c1c(Cl)cccc1Cl	none (no result: XBP1 UPR activ, CHOP UPR activ, CTSL1 counter, CHOP inh)
COc1ccc(-c2[nH]ncc2C=NNC(=O)c2ccncc2)c(OC)c1	none (no result: XBP1 UPR activ, CHOP UPR activ, CTSL1 counter, CHOP inh)
Cc1cccc(C)c1OCC(=O)OC/C(O)=C(\C#N)c1nc2ccccc2[nH]1	none
CCCc1ccc(/C=C2\C(=O)c3ccccc3C(O)=C2C(=O)OCC)cc1	CHOP inh 86 (no result: UCH37 DUB inh)
C=C(C)CSc1nc(C)c(Cc2ccccc2)c(=O)[nH]1	CHOP inh 75.8
COc1ccc(O)c(C=NNC(=O)c2c(C)nnn2-c2nonc2N)c1	none (no result: XBP1 UPR activ, CHOP UPR activ, CTSL1 counter, CHOP inh)
CCCCOC(=O)c1ccc(NC(C)=O)cc1	none
N#Cc1nc(Cc2cccc3ccccc23)oc1N1CCCCC1	CHOP inh 76.4
Cc1ccc(-c2[nH][nH]c(=O)c(=O)c2N=Nc2ccccc2)cc1	CHOP inh 74.7
NC(=O)CC(NC(=O)c1ccccc1)c1ccc(NCCc2ccc(F)cc2)c([N+](=O)[O-])c1 (stereo not drawn)	CHOP inh 91.8
Brc1cccc(C=NNc2nn[nH]n2)c1	none (no result: XBP1 UPR activ, CHOP UPR activ, CTSL1 counter, CHOP inh)
NC(=O)CC(NC(=O)Cc1cccc2ccccc12)c1ccc(NCCc2ccc(F)cc2)c([N+](=O)[O-])c1 (stereo not drawn)	none
COc1cccc(-c2cc(C(=O)Nc3c(C)nn(Cc4ccccc4C)c3C)no2)c1	CHOP inh 70.4
O=C(NN=Cc1cc([N+](=O)[O-])cc(Br)c1O)C12CC3CCC(CC(C3)C1)C2	none (no result: XBP1 UPR activ, CHOP UPR activ, CTSL1 counter, CHOP inh)
Cc1ccc(C=NNC(=O)Cc2c[nH]c3ccccc23)c(C)c1	none (no result: XBP1 UPR activ, CHOP UPR activ, CTSL1 counter, CHOP inh)
C/C=C/C(=O)Nc1nnc(-c2ccccc2C)s1	CHOP inh 85
